In brackets after ≈: the same amount, converted by molar mass. Activity calls are given as the source filed them. The rule behind the calls is not given here.

In test [1] the test system is Histoplasma capsulatum. Nature of the test: Antifungal activity against Histoplasma capsulatum G217B after 10 to 14 days by microscopic method. It counts as functional. Summed up:
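G217B yeast-phase cells were grown in brain-heart infusion for 3 days at 37 °C under 5% CO2, then used at 1×10⁴ cells/mL final in RPMI. Twofold dilutions were tested at 64 to 0.125 µg/mL final; itraconazole (16 µg/mL downward) and amphotericin B (16 to 0.008 µg/mL) were diluted similarly. Plates were incubated 10–14 days at 37 °C under 5% CO2, with vehicle controls.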

The subject of test [2] is Aspergillus fumigatus. Nature of the test: Antifungal activity against Aspergillus fumigatus Af293 at 0.25 to 64 ug/ml after 48 hrs by microscopic method. The class given is functional, organism-based. Summed up: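 Af293 spores in RPMI with 0.1% Tween-80 were counted by hemocytometer and used at 1×10⁴ spores/mL final. Twofold compound dilutions in RPMI from DMSO stocks were tested at 64 to 0.125 µg/mL final in 96-well plates at 37 °C for 48 h, alongside DMSO-only and untreated controls.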

Test [3] concerns the target Transient receptor potential cation channel subfamily M member 8 (Homo sapiens, UniProt Q7Z2W7). Nature of the test: Antagonist activity at human TRPM8 channel expressed in HEK293 cells assessed as inhibition of icilin-induced calcium flux by Fluo-4-AM dye based fluorescence assay. It counts as cell-based. In outline: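 Stable human TRPM8 HEK-293 cells, grown in DMEM:F12 with 5% FBS and Geneticin on gelatin-coated plates, were loaded with Fluo-4 AM for 60 min at 37 °C. Compounds were added 30 min before reading in LHC-9 with 1 mM probenecid and 0.75 mM trypan red. Icilin 50 µM was the agonist. Signal was normalized to the maximal agonist response, and IC50 came from 8-point curves with n=2–3.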

Test [4] relates to Candida albicans. Nature of the test: Antifungal activity against Candida albicans SC5314 at 0.25 to 64 ug/ml after 48 hrs by microscopic method. The class given is functional, organism-based. In outline: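 SC5314 yeast grown overnight in YPD at 30 °C were counted by hemocytometer and used at 1×10⁴ cells/mL final in YPD. Twofold compound dilutions from DMSO stocks were tested at 64 to 0.125 µg/mL final, incubated 48 h at 30 °C, with DMSO-only and untreated controls.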

Test [5] concerns the target Transient receptor potential cation channel subfamily V member 1 (Homo sapiens, UniProt Q8NER1). Nature of the test: Antagonist activity at human TRPV1 channel expressed in human BEAS2B cells assessed as inhibition of […] by Fluo-4-AM dye based fluorescence assay. The class given is cell-based.
Test [6] has as its target Transient receptor potential cation channel subfamily V member 4 (Homo sapiens, UniProt Q9HBA0). Nature of the test: Antagonist activity at human TRPV4 channel expressed in HEK293 cells assessed as inhibition of GSK1016790A-induced calcium flux by Fluo-4-AM dye based fluorescence assay. The class given is cell-based. Summed up: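 HEK-293 cells stably overexpressing human TRPV4 were loaded with Fluo-4 AM for 60 min at 37 °C. Compounds were preincubated 30 min in LHC-9 containing 1 mM probenecid and 0.75 mM trypan red. GSK1016790A 0.03 µM was the agonist. Fluorescence change was normalized to the maximal agonist response, and IC50 came from 8-point curves with n=2–3.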

Transient receptor potential cation channel subfamily M member 8, sequence (Q7Z2W7 whole entry): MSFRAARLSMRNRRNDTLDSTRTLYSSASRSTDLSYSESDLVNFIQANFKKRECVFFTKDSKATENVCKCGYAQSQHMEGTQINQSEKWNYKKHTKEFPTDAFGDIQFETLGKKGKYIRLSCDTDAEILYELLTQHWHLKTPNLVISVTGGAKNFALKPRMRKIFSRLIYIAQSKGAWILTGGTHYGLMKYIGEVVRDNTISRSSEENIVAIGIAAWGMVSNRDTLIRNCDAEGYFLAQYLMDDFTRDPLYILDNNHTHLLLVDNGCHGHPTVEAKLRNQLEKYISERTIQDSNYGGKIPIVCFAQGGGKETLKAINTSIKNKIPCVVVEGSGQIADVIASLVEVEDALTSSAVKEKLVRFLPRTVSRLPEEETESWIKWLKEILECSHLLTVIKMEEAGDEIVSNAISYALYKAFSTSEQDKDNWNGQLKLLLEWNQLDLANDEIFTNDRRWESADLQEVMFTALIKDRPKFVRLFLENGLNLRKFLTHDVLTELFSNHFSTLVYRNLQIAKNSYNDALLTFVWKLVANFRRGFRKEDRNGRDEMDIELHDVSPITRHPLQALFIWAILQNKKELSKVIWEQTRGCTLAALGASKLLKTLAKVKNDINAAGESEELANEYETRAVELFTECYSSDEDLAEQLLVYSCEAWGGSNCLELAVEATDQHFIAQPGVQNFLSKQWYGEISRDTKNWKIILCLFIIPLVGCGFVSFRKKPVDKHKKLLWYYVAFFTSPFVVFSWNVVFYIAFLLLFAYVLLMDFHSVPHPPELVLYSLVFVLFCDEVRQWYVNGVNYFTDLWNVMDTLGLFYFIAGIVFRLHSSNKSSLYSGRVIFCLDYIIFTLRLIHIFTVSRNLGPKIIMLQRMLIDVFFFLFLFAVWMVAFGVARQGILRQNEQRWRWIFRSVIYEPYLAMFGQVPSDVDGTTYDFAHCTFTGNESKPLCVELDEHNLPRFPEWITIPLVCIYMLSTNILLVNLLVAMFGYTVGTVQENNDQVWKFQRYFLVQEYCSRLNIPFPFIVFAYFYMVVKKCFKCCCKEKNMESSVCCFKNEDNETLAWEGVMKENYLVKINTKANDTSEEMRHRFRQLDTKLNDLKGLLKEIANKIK
Transient receptor potential cation channel subfamily V member 1, sequence (Q8NER1 whole entry): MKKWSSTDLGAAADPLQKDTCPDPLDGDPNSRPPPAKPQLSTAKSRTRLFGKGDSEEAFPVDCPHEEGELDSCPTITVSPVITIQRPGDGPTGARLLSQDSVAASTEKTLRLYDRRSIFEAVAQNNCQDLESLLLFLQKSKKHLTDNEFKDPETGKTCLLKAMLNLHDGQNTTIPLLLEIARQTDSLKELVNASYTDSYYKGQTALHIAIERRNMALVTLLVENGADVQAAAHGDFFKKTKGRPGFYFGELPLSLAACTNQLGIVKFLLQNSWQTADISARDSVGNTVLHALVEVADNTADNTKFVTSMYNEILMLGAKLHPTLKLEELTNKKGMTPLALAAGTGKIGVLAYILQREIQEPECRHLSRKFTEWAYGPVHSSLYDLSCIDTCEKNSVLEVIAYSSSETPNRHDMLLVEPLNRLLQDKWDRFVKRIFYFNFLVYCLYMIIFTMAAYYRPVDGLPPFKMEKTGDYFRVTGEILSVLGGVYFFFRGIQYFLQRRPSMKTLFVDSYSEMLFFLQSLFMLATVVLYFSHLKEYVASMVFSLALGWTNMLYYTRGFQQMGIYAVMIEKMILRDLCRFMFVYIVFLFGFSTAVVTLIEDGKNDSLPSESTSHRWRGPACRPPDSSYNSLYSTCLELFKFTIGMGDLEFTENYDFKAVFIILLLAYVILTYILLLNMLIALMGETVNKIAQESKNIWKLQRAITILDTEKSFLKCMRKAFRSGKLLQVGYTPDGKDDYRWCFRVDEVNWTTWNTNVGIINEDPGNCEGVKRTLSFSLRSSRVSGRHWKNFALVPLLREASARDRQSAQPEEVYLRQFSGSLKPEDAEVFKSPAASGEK
Transient receptor potential cation channel subfamily V member 4, sequence (Q9HBA0 whole entry): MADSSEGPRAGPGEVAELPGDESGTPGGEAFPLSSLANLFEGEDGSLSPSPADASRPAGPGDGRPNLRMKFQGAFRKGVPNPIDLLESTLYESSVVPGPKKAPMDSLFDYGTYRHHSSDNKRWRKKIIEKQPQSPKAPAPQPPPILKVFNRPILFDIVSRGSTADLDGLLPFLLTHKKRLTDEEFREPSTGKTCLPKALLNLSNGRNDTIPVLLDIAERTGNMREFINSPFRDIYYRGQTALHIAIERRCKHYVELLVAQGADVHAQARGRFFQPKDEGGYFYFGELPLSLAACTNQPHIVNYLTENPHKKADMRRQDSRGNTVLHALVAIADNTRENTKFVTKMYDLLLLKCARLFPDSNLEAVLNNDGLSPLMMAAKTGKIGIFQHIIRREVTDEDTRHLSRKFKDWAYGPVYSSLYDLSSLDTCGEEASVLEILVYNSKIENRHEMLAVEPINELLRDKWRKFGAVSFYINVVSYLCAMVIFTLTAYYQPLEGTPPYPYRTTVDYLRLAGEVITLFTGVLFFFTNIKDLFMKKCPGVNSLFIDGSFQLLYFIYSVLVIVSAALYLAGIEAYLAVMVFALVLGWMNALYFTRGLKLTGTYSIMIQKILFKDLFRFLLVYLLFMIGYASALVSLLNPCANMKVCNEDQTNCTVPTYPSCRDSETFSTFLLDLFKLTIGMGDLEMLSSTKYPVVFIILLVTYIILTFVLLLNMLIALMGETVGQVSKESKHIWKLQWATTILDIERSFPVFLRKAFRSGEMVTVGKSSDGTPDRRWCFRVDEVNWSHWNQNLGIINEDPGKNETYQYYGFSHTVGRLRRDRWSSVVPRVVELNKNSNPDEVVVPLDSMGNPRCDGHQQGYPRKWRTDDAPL

In the case of `C[C@@H]1[C@H](O)[C@@H](C)/C=C/C=C/C=C/C=C/C=C/C=C/C=C/[C@H](O[C@@H]2O[C@H](C)[C@@H](O)[C@H](N)[C@@H]2O)C[C@@H]2O[C@](O)(C[C@@H](O)C[C@@H](O)[C@H](O)CC[C@@H](O)C[C@@H](O)CC(=O)O[C@H]1C)C[C@H](O)[C@H]2C(=O)O` [AMPHOTERICIN B], the MIC in test [1] is 0.5 mg/L (≈ 0.541 µM).
Regarding `C/C=C(\C)[C@H]1C(C)=C[C@H]2C[C@@H](C)C[C@H]3C(=O)/C(=C\NCCO)C(=O)[C@]1(C)[C@H]23`, the result in test [2] and in test [4] was inactive. For the same molecule, in test [3], the IC50 worked out at 61.6 µM. For the same molecule, in test [1], the MIC stood at 16 mg/L (≈ 43.1 µM).
Regarding `C/C=C(\C)[C@H]1C(C)=C[C@H]2C[C@@H](C)C[C@H]3C(O)=C(C=O)C(=O)[C@]1(C)[C@H]23`, the result in test [2] and in test [4] was inactive. In test [1], this molecule came in with a minimal inhibitory concentration (MIC) of 2 mg/L (≈ 6.09 µM).
In turn, `CCC(C)n1ncn(-c2ccc(N3CCN(c4ccc(OCC5COC(Cn6cncn6)(c6ccc(Cl)cc6Cl)O5)cc4)CC3)cc2)c1=O` (stereo not drawn) [ITRACONAZOLE] gave a minimal inhibitory concentration (MIC) in test [1] of 0.001 mg/L (≈ 0.00142 µM).
With `C/C=C(\C)[C@H]1C(C)=C[C@H]2C[C@@H](C)C[C@@H](C(=O)O)[C@@H]2[C@@]1(C)C(=O)CCO`, the result in test [2] and in test [4] was inactive. The IC50 in test [3] was 18.5 µM. In test [1], this molecule displayed an MIC of more than 64 mg/L.
On to `C/C=C(\C)[C@H]1C(C)=C[C@H]2C[C@@H](C)C[C@@H](C(=O)O)[C@@H]2[C@@]1(C)C(=O)c1cccnc1`, for which the IC50 in test [5] was 81.6 µM; in test [6], 45.9 µM. In addition, the outcome in test [2] and in test [4] was inactive. The minimum inhibitory concentration (MIC) in test [1] was more than 64 mg/L.
